Experimental data reported in ChEMBL document CHEMBL4261538, “Synthesis and molecular docking studies of xanthone attached amino acids as potential antimicrobial and anti-inflammatory agents” (Medchemcomm, 2017).
Activity calls are given as the source filed them. The calls are words filed in the database; no cut-off is given here.

Assays:
Bacillus subtilis [1] = experiment: Antibacterial activity against Bacillus subtilis at 100 ug/ml incubated for 24 hrs by agar well diffusion method; assay type: functional; conditions: read-out: DIZ
Procedure, shortened: (§1)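 Bacteria grown in nutrient broth at 37 °C for 24 h, then subcultured at room temperature. Compounds dissolved in DMSO at 5 mg mL⁻¹ and 5–20 µL added to 6 mm wells, giving 25, 50, 75, 100 µg per well. Gentamicin was the positive control and DMSO the negative control. Plates held at 37 °C for 24 h, then inhibition zone diameter (mm) measured. Values are means of three determinations.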

Staphylococcus aureus [2] = experiment: Antibacterial activity against Staphylococcus aureus at 100 ug/ml incubated for 24 hrs by agar well diffusion method; assay type: functional; conditions: read-out: DIZ; procedure, shortened: as §1
Candida albicans [3] = experiment: Antifungal activity against Candida albicans at 25 ug/ml incubated for 48 hrs by agar well diffusion method; assay type: functional; conditions: read-out: DIZ
Procedure, shortened: (§2)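 Compounds dissolved in DMSO at 5 mg mL⁻¹ and 5–20 µL added to 6 mm wells, giving 25, 50, 75, 100 µg per well. Bavistin was the positive control and DMSO the negative control. Plates incubated at 28 °C for 48 h, then inhibition zone diameter (mm) measured. Values are means of three determinations.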

Escherichia coli [4] = experiment: Antibacterial activity against Escherichia coli incubated for 24 hrs by microdilution method; assay type: functional
Klebsiella pneumoniae [5] = experiment: Antibacterial activity against Klebsiella pneumoniae at 25 ug/ml incubated for 24 hrs by agar well diffusion method; assay type: functional; conditions: read-out: DIZ; procedure, shortened: as §1
Fusarium oxysporum [6] = experiment: Antifungal activity against Fusarium oxysporum at 50 ug/ml incubated for 48 hrs by agar well diffusion method; assay type: functional; conditions: read-out: DIZ; procedure, shortened: as §2
Escherichia coli [7] = experiment: Antibacterial activity against Escherichia coli at 25 ug/ml incubated for 24 hrs by agar well diffusion method; assay type: functional; conditions: read-out: DIZ; procedure, shortened: as §1
Bacillus subtilis [8] = experiment: Antibacterial activity against Bacillus subtilis incubated for 24 hrs by microdilution method; assay type: functional
Aspergillus niger [9] = experiment: Antifungal activity against Aspergillus niger at 100 ug/ml incubated for 48 hrs by agar well diffusion method; assay type: functional; conditions: read-out: DIZ; procedure, shortened: as §2
Klebsiella pneumoniae [10] = experiment: Antibacterial activity against Klebsiella pneumoniae at 50 ug/ml incubated for 24 hrs by agar well diffusion method; assay type: functional; conditions: read-out: DIZ; procedure, shortened: as §1
Escherichia coli [11] = experiment: Antibacterial activity against Escherichia coli at 75 ug/ml incubated for 24 hrs by agar well diffusion method; assay type: functional; conditions: read-out: DIZ; procedure, shortened: as §1
Candida albicans [12] = experiment: Antifungal activity against Candida albicans at 100 ug/ml incubated for 48 hrs by agar well diffusion method; assay type: functional; conditions: read-out: DIZ; procedure, shortened: as §2
Staphylococcus aureus [13] = experiment: Induction of cell membrane damage in Staphylococcus aureus assessed as cell content leakage at MIC after 2 hrs by SEM analysis; assay type: functional, organism-based
Fusarium oxysporum [14] = experiment: Antifungal activity against Fusarium oxysporum at 25 ug/ml incubated for 48 hrs by agar well diffusion method; assay type: functional; conditions: read-out: DIZ; procedure, shortened: as §2
Bacillus subtilis [15] = experiment: Antibacterial activity against Bacillus subtilis at 50 ug/ml incubated for 24 hrs by agar well diffusion method; assay type: functional; conditions: read-out: DIZ; procedure, shortened: as §1
Aspergillus niger [16] = experiment: Antifungal activity against Aspergillus niger at 50 ug/ml incubated for 48 hrs by agar well diffusion method; assay type: functional; conditions: read-out: DIZ; procedure, shortened: as §2
Fusarium oxysporum [17] = experiment: Antifungal activity against Fusarium oxysporum incubated for 48 to 72 hrs by microdilution method; assay type: functional
Procedure, shortened: (§3)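 Sabouraud agar plates inoculated with fungal suspension at 10⁵ CFU mL⁻¹ plus serially diluted compounds and bavistin reference, both in DMSO. Incubated at 25 °C for 48–72 h. MIC is the lowest concentration completely inhibiting growth. Values are means of three determinations.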

Bacillus subtilis [18] = experiment: Antibacterial activity against Bacillus subtilis at 25 ug/ml incubated for 24 hrs by agar well diffusion method; assay type: functional; conditions: read-out: DIZ; procedure, shortened: as §1
Aspergillus niger [19] = experiment: Antifungal activity against Aspergillus niger at 25 ug/ml incubated for 48 hrs by agar well diffusion method; assay type: functional; conditions: read-out: DIZ; procedure, shortened: as §2
Bacillus subtilis [20] = experiment: Antibacterial activity against Bacillus subtilis at 75 ug/ml incubated for 24 hrs by agar well diffusion method; assay type: functional; conditions: read-out: DIZ; procedure, shortened: as §1
Erythrocyte = experiment: Anti-inflammatory activity in human RBC assessed as inhibition of hypotonic solution-induced hemolysis after 10 mins by spectrophotometric method; assay type: functional, cell-based
Procedure, shortened: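 Human blood (heparinized) washed with 0.9% saline, packed cells made into a 40% v/v stock in isotonic phosphate buffer (154 mM NaCl, 10 mM sodium phosphate, pH 7.4). Stock RBC mixed with hypotonic buffer (50 mM NaCl, 10 mM phosphate, pH 7.4) plus sample at 20–100 µg mL⁻¹.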

Candida albicans [21] = experiment: Antifungal activity against Candida albicans at 50 ug/ml incubated for 48 hrs by agar well diffusion method; assay type: functional; conditions: read-out: DIZ; procedure, shortened: as §2
Staphylococcus aureus [22] = experiment: Antibacterial activity against Staphylococcus aureus at 50 ug/ml incubated for 24 hrs by agar well diffusion method; assay type: functional; conditions: read-out: DIZ; procedure, shortened: as §1
Fusarium oxysporum [23] = experiment: Antifungal activity against Fusarium oxysporum at 75 ug/ml incubated for 48 hrs by agar well diffusion method; assay type: functional; conditions: read-out: DIZ; procedure, shortened: as §2
Escherichia coli [24] = experiment: Antibacterial activity against Escherichia coli at 50 ug/ml incubated for 24 hrs by agar well diffusion method; assay type: functional; conditions: read-out: DIZ; procedure, shortened: as §1
Klebsiella pneumoniae [25] = experiment: Antibacterial activity against Klebsiella pneumoniae at 75 ug/ml incubated for 24 hrs by agar well diffusion method; assay type: functional; conditions: read-out: DIZ; procedure, shortened: as §1
Klebsiella pneumoniae [26] = experiment: Antibacterial activity against Klebsiella pneumoniae at 100 ug/ml incubated for 24 hrs by agar well diffusion method; assay type: functional; conditions: read-out: DIZ; procedure, shortened: as §1
Staphylococcus aureus [27] = experiment: Antibacterial activity against Staphylococcus aureus at 25 ug/ml incubated for 24 hrs by agar well diffusion method; assay type: functional; conditions: read-out: DIZ; procedure, shortened: as §1
Aspergillus niger [28] = experiment: Antifungal activity against Aspergillus niger incubated for 48 to 72 hrs by microdilution method; assay type: functional; procedure, shortened: as §3
Staphylococcus aureus [29] = experiment: Antibacterial activity against Staphylococcus aureus at 75 ug/ml incubated for 24 hrs by agar well diffusion method; assay type: functional; conditions: read-out: DIZ; procedure, shortened: as §1
Staphylococcus aureus [30] = experiment: Antibacterial activity against Staphylococcus aureus incubated for 24 hrs by microdilution method; assay type: functional
Candida albicans [31] = experiment: Antifungal activity against Candida albicans at 75 ug/ml incubated for 48 hrs by agar well diffusion method; assay type: functional; conditions: read-out: DIZ; procedure, shortened: as §2
Candida albicans [32] = experiment: Antifungal activity against Candida albicans incubated for 48 to 72 hrs by microdilution method; assay type: functional; procedure, shortened: as §3
Escherichia coli [33] = experiment: Antibacterial activity against Escherichia coli at 100 ug/ml incubated for 24 hrs by agar well diffusion method; assay type: functional; conditions: read-out: DIZ; procedure, shortened: as §1
Fusarium oxysporum [34] = experiment: Antifungal activity against Fusarium oxysporum at 100 ug/ml incubated for 48 hrs by agar well diffusion method; assay type: functional; conditions: read-out: DIZ; procedure, shortened: as §2
Aspergillus niger [35] = experiment: Antifungal activity against Aspergillus niger at 75 ug/ml incubated for 48 hrs by agar well diffusion method; assay type: functional; conditions: read-out: DIZ; procedure, shortened: as §2
Klebsiella pneumoniae [36] = experiment: Antibacterial activity against Klebsiella pneumoniae incubated for 24 hrs by microdilution method; assay type: functional

For `Cl.N[C@@H](Cc1ccc(O)cc1)C(=O)Oc1ccc2c(=O)c3ccccc3oc2c1`, the zone of inhibition at 100 µg/mL (Bacillus subtilis [1]) was 40 mm, the zone of inhibition at 100 µg/mL (Staphylococcus aureus [2]) was 39 mm and the zone of inhibition at 25 µg/mL (Candida albicans [3]) was 23 mm. For the same compound, the MIC (Escherichia coli [4]) was 20 µg/mL, the zone of inhibition at 25 µg/mL (Klebsiella pneumoniae [5]) was 21 mm and the zone of inhibition at 50 µg/mL (Fusarium oxysporum [6]) was 28 mm. It also gave a zone of inhibition at 25 µg/mL (Escherichia coli [7]) of 21 mm, an MIC (Bacillus subtilis [8]) of 19 µg/mL and a zone of inhibition at 100 µg/mL (Aspergillus niger [9]) of 40 mm. The zone of inhibition at 50 µg/mL (Klebsiella pneumoniae [10]) was 26 mm, the zone of inhibition at 75 µg/mL (Escherichia coli [11]) was 34 mm and the zone of inhibition at 100 µg/mL (Candida albicans [12]) was 39 mm. The Activity (Staphylococcus aureus [13]) was “Active”, the zone of inhibition at 25 µg/mL (Fusarium oxysporum [14]) was 21 mm and the zone of inhibition at 50 µg/mL (Bacillus subtilis [15]) was 26 mm. For the same compound, the zone of inhibition at 50 µg/mL (Aspergillus niger [16]) was 31 mm, the MIC (Fusarium oxysporum [17]) was 23 µg/mL and the zone of inhibition at 25 µg/mL (Bacillus subtilis [18]) was 23 mm. It also gave a zone of inhibition at 25 µg/mL (Aspergillus niger [19]) of 24 mm, a zone of inhibition at 75 µg/mL (Bacillus subtilis [20]) of 38 mm and an IC50 (Erythrocyte) of 32 µg/mL. For the same compound, the zone of inhibition at 50 µg/mL (Candida albicans [21]) was 30 mm, the zone of inhibition at 50 µg/mL (Staphylococcus aureus [22]) was 27 mm and the zone of inhibition at 75 µg/mL (Fusarium oxysporum [23]) was 35 mm. The zone of inhibition at 50 µg/mL (Escherichia coli [24]) was 26 mm, the zone of inhibition at 75 µg/mL (Klebsiella pneumoniae [25]) was 31 mm and the zone of inhibition at 100 µg/mL (Klebsiella pneumoniae [26]) was 37 mm. The zone of inhibition at 25 µg/mL (Staphylococcus aureus [27]) was 23 mm, the MIC (Aspergillus niger [28]) was 21 µg/mL and the zone of inhibition at 75 µg/mL (Staphylococcus aureus [29]) was 35 mm. The MIC (Staphylococcus aureus [30]) was 18 µg/mL, the zone of inhibition at 75 µg/mL (Candida albicans [31]) was 36 mm and the MIC (Candida albicans [32]) was 23 µg/mL. It also gave a zone of inhibition at 100 µg/mL (Escherichia coli [33]) of 39 mm, a zone of inhibition at 100 µg/mL (Fusarium oxysporum [34]) of 41 mm and a zone of inhibition at 75 µg/mL (Aspergillus niger [35]) of 38 mm. The MIC (Klebsiella pneumoniae [36]) was 17 µg/mL.
